GSH fluor: GSH bead compound fluorescence profile. hit rate 0.25% among 190,000. GSH beads flow cytometry, compound fluorescence 488/530 nm; hits give high values. fluorescence (KMESF) at 10 µM. AID 1776; in the data active means fluorescence above about 89;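 further: glutathione beads carrying GST-tagged Bcl family fusion proteins plus one bare bead set; values are compound well signal with DMSO vehicle wells as background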
ABCG2 block: blocks JC-1 efflux by human ABCG2 transporter. Q9UNQ0. IgMXP3 cells, flow cytometry. inhibition, % at 6.6 µM. hit rate 0.1% among 190,000. AID 1325;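 active means inhibition above 80%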;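 further: 0% = DMSO and 100% = nicardipine control wells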
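System: two drug-resistant human cell lines, ABCG2 and ABCB1; controls: nicardipine high and DMSO low controls; times: 10 min exposure at 25 °C with rotation, no wash; detection: flow cytometry of retained JC-1 fluorescence; read-out basis: percent efflux inhibition, scaled nicardipine 100% to DMSO 0%; doses: one concentration, 6.6 µM final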
PKD1 inh: blocks activity of human protein kinase D1; PKD1 kinase fluorescence polarization assay; hit rate 0.056% among 200,000; Q15139; inhibition, % (no concentration beside the values); AID 797
ABCB1 inh: blocks JC-1 efflux by human ABCB1 transporter | P08183 | inhibition, % at 6.6 µM | hit rate 0.067% among 190,000 | CCRF-Adr cells, flow cytometry; in the data active means inhibition above about 40%;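 further: 0% = vehicle and 100% = reference inhibitor; higher value means more JC-1 retained so stronger ABCB1 efflux block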
L major viab: inhibitors of Leishmania major promastigote growth. inhibition, % at 10 µM. Leishmania major promastigotes, resazurin fluorescence viability. AID 1063. hit rate 9% among 200,000;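 further: promastigotes grown with compound for 44 hours at 28 °C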
Avidin fluor: compound fluoresces at 488/530 nm on avidin beads | fluorescence (KMESF) at 10 µM | hit rate 0.38% among 220,000 | compound fluorescence 488/530 nm, flow cytometry; hits give high values; in the data active means fluorescence above about 47
The depositor's hits bear a star; nt = no result shown. The entries come from a sample that favours hits as a whole. Unless noted, no stated cut-off is given here; in the data, active means inhibition above about 50%; inactive means the rest.

SMILES	GSH fluor	ABCG2 block	PKD1 inh	ABCB1 inh	L major viab	Avidin fluor
CCN(CC)CCNc1nc(-c2ccco2)c2c(c1C#N)CC(C)(C)OC2	15	2	-5	0	2	48*
CC1=C(C(=O)Nc2ccccc2)C(c2ccncc2)C(C#N)=C(SCC(=O)NC(C)C)N1 (centres undefined)	10	3	4	1	89*	3
Cc1onc(-c2ccccc2)c1C(=O)N/N=C/c1cc2c(cc1Cl)OCO2	11	5	-4	2	100*	5
Cc1ccc(Cl)c(NC(=O)CN2CCNC(=O)C2)c1Cl	14	1	4	1	-7	11
Cc1ccc(N(CC(=O)NC2CCC(C)CC2)S(=O)(=O)c2cccnc2)cc1 (centres undefined)	27	2	-12	2	67*	8
COc1ccc(NC(=O)Nc2c(SC)nsc2SC)cc1	10	0	-7	0	-7	19
Cc1ccc(C(=O)/C=C/c2ccccc2)o1	17	4	2	0	83*	37
COc1nc2c(c(-c3cc(Br)cs3)c1C#N)Cc1ccccc1-2	nt	nt	nt	nt	nt	4
COCCN(C(=O)CC1C(=O)NCCN1Cc1ccc(-c2ccccc2)cc1)C(C)C (centres undefined)	18	-1	-1	0	-2	6
Cc1cc(C)n(-c2ncc3c(n2)N(CCO)CCOC3=O)n1	nt	nt	nt	nt	nt	6
CCC(C)NCCCCOc1ccc(Cl)cc1C (centres undefined)	20	5	-6	0	97*	11
COC(=O)C1CCN(C(=O)C(C)Oc2ccc(Cl)cc2Cl)CC1 (centres undefined)	28	2	0	2	1	57*
CCOC(=O)C1CCN(C(=O)C(C)c2ccc([N+](=O)[O-])cc2)CC1 (centres undefined)	15	10	-2	1	-7	12
COC1=C(OC)c2ccccc2C(C(=O)O)N/C1=C(/C)Nc1ccncc1 (centres undefined)	267*	1	-16	0	-2	9
CC1=C(C(=O)Nc2ccccc2)C(c2ccc(C)o2)n2c(s/c(=C/c3ccccc3)c2=O)=N1 (centres undefined)	11	3	0	6	95*	22
COC(=O)N/N=C/c1ccc(-c2cc(Cl)cc(Cl)c2)o1	12	6	5	0	13	14
N#Cc1c2c(c(NCCN3CCOCC3)n3c1nc1ccccc13)CCCC2	15	3	4	2	24	10
Brc1ccc(-n2cc(-c3ccccc3)c3c(NN4CCOCC4)ncnc32)cc1	11	7	-5	3	28	11
Cc1cc(C(=O)NCCN2CCOCC2)ccc1[N+](=O)[O-]	12	1	2	0	5	12
Cc1ccc(N(CC(=O)O)S(C)(=O)=O)cc1Cl	20	2	4	0	-6	9
Cc1cc(C)cc(N2C(=O)CC(Sc3ncn[nH]3)C2=O)c1 (centres undefined)	11	2	6	1	-4	6
Cc1cc2nnc(SCC(=O)Nc3cccc(S(=O)(=O)N4CCOCC4)c3)n2c2ccccc12	8	2	-6	0	0	11
CCn1c(SCC(N)=O)nnc1-c1ccc(S(=O)(=O)N2CCN(C)CC2)cc1	33	7	-1	0	-5	11
CCN(CC)CCCOC(=O)C(c1ccccc1)c1ccccc1	14	1	-3	0	86*	14
COc1ccc(C(C)=O)cc1CSc1nc2ccccc2c(=O)n1-c1ccccc1	13	5	2	4	0	11
Fc1ccc(C2CCCN2Cc2nc(CC3CC3)no2)cc1 (centres undefined)	49	2	-1	1	57*	10
CCN(CC)S(=O)(=O)c1cccc(C(=O)N/N=C/c2cccc(O)c2O)c1	5	-13	-7	-1	98*	8
Cc1ccc(S(=O)(=O)N(C)C)cc1-n1c(SCC(=O)Nc2ccccc2)nc2ccccc2c1=O	7	0	-8	4	89*	11
CCNCc1ccc(OCc2ccccc2F)c(OC)c1	19	1	-3	1	81*	9

High-throughput results deposited in PubChem BioAssay by several laboratories.
